Sampled rows, rich in hits. Any-hit rate of the full collection: about 1.5%.
PP5 primary – blocks human protein phosphatase 5 activity; purified PP5c, OMFP substrate fluorescence; inhibition, % at 6.7 µM; actives 0.18% (n = 320,000);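 active = inhibition above the campaign's mean inhibition across all tested compounds plus 3 SD, cut at about 9.5% in these data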
Hsp70 act – transcriptional activators of Hsp70; HeLa Hsp70 promoter luciferase reporter, luminescence; scaled: vehicle 0, proteasome-inhibitor control 100%; activation, % at 10 µM; actives 0.04% (n = 200,000); AID 1203;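 active = activation above the mean across all tested compounds plus 3 SD, cutoff set per campaign, cut at about 5.5% in these data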
PKD1 inh – PKD1 (human) kinase inhibition; PKD1 kinase fluorescence polarization assay; actives 0.056% (n = 200,000); Q15139; inhibition, % (concentration not given with the values); in the data active = inhibition above about 50%
Target sequence (Q15139 whole entry, looked up): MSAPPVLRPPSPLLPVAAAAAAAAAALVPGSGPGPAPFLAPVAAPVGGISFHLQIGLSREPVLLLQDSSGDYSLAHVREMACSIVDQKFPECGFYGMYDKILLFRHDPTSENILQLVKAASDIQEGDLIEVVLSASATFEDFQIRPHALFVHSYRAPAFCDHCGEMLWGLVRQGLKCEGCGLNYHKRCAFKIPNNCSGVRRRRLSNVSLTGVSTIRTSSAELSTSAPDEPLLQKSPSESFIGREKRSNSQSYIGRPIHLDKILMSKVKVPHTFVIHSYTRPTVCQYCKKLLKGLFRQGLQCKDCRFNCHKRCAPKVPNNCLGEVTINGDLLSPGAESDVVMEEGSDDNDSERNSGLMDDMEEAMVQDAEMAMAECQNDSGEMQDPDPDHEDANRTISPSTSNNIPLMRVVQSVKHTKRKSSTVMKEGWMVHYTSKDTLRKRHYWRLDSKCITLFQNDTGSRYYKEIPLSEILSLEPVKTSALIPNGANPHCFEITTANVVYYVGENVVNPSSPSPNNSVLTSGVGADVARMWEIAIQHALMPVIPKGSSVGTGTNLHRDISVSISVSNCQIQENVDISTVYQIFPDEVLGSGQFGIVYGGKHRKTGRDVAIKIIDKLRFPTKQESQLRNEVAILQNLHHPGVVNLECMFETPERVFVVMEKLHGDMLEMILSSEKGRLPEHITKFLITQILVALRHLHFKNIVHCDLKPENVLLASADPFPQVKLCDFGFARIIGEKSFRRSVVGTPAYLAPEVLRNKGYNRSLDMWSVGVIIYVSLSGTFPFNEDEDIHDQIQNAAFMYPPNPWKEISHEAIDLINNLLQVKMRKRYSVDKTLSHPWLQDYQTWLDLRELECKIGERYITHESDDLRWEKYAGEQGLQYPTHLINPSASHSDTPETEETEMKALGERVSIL
p97 inhibitor – blocks human p97 ATPase activity; recombinant p97 ATPase, Kinase-Glo ATP luminescence, 3 h; inhibition, % at 8 µM; actives 0.42% (n = 220,000); AID 1481; in the data active = inhibition above about 15%
RBBP9 inh – inhibitors of human serine hydrolase RBBP9. O75884. recombinant RBBP9, FP-Rh probe fluorescence polarization. inhibition, % at 7.94 µM. actives 0.2% (n = 220,000);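 active = inhibition above the campaign mean of all tested compounds plus 3 SD, cut at about 14% in these data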
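Measured by – fluorescence polarization · Test system – RBBP9 protein · Input – 2.5 µM RBBP9 dispensing solution, before mixing · Measure – percent inhibition from mP, scaled between DMSO and no-protein wells · Benchmarks – DMSO-treated enzyme wells and wells lacking RBBP9 · Times – preincubation 30 min plus labeling 45 min at 25 °C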
PP1 inh – PP1-alpha (human) inhibition in PP5 counter-screen. P62136. purified PP1alpha, OMFP fluorescence. inhibition, % at 6.7 µM. actives 0.9% (n = 320,000);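 active = inhibition above the mean inhibition of all tested compounds plus 3 SD, computed separately for each screening campaign, cut at about 15% in these data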
Hits are given with their value; - = inactive; . = no result shown.

SMILES	PP5 primary	Hsp70 act	PKD1 inh	p97 inhibitor	RBBP9 inh	PP1 inh
CCc1ccc(Nc2nc(N)nc(CSc3nnnn3-c3ccccc3)n2)cc1	-	-	-	-	-	16
O=C(NNC1=Nc2cccc3cccc1c23)c1ccc(Br)cc1	-	-	50	-	-	-
CCOC(=O)c1cc(-c2ccc(N3CCOCC3)cc2)nn1-c1ccc(F)cc1F	-	-	-	-	-	17
Cc1[nH]n(-c2ccccc2)c(=O)c1C(c1ccc(O)c([N+](=O)[O-])c1)c1c(C)[nH]n(-c2ccccc2)c1=O	-	-	-	15	-	-
CCOc1cccc(C(=O)N2CCCCC2c2cccnc2)c1 (stereo unspecified)	-	-	-	-	-	16
O=C(Nc1ccc(NC(=O)C2CCCCC2)nc1)c1cccs1	-	-	-	-	-	-
COC(=O)[C@H]1[C@H]2C[C@H]3c4[nH]c5ccccc5c4CCN3C[C@H]2CC[C@@H]1O	-	.	.	.	.	-
S=c1nc[nH]c2c1sc1nc(N3CCOCC3)c3c(c12)CCCC3	-	-	-	-	-	-
Cc1noc(NS(=O)(=O)c2ccc(NC(=O)C(Cl)(Cl)Cl)cc2)c1C	-	.	.	.	.	-
CCOc1cc(N2CCOCC2)c(OCC)cc1NC(=O)[C@H](C)NC(=O)c1ccco1	-	.	.	.	.	-
Cc1c(C=O)c2ccccc2n1CC(=O)NC(C)c1ccccc1 (stereo unspecified)	-	-	-	-	-	-
COc1ccccc1C(CCNCc1ccc(N(C)C)cc1)c1ccc(OC(C)C)cc1 (stereo unspecified)	-	.	.	.	.	16
NC(=O)CC(NC(=O)c1ccccc1)c1ccc(NCCc2cccc(F)c2)c([N+](=O)[O-])c1 (stereo unspecified)	-	.	.	.	.	-
c1ccc2c(c1)ncn2CCCCOc1ccc2c(c1)CCC2	-	-	-	-	-	16
COc1cc(C2C(C(=O)c3ccco3)=C(O)C(=O)N2CCc2ccccc2)ccc1O (stereo unspecified)	-	-	-	-	-	15
Cc1c(C(=O)N2CC3(CC(c4cccc(NC(=O)CC(c5ccccc5)c5ccccc5)c4)=NO3)C[C@@H]2C(N)=O)cc([N+](=O)[O-])cc1[N+](=O)[O-] (stereo partly specified)	-	.	.	.	.	16
Cc1cc(NC(=S)N(Cc2ccc(Cl)cc2)Cc2ccc(C(=O)O)cc2)ccc1Cl	-	-	-	-	-	16
Oc1cccc2ccc(/C=C/c3c(F)cccc3Cl)nc12	-	-	-	-	-	-
COc1ccc(Cn2c(=O)[nH]c3cc(C(=O)NC4CCCC4)ccc3c2=O)cc1	-	-	56	-	-	-
O=C(CN1c2ccccc2Sc2ccccc21)NNC(=S)Nc1ccc(Cl)cc1	-	.	.	-	-	-
Cc1cc(C(=O)COC(=O)CC2Sc3ccccc3NC2=O)c(C)n1-c1ccc(Br)cc1 (stereo unspecified)	-	-	-	-	-	17
CCOc1cc(C(=O)N(CC)CC(=O)Nc2ccc3c(c2)OCCO3)ccc1OC	-	.	.	.	.	-
Nc1[nH]n(-c2ccccc2)c(=O)c1N=Nc1ccccc1	-	.	.	-	-	-
COc1ccc(C(=O)Nc2ccc(NC(=O)c3ccco3)cc2)cc1	-	.	.	.	.	-
O=C(CCl)NN1C(=O)NC(c2ccccc2)(c2ccccc2)C1=O	-	.	.	.	.	-
SMILES	PP5 primary	Hsp70 act	PKD1 inh	p97 inhibitor	RBBP9 inh	PP1 inh
CC1(C)CC(=O)c2c(nc(SCC(=O)Nc3nsc(-c4ccccc4)n3)c(C#N)c2-c2ccccc2)C1	-	-	-	-	-	16
O=C(NCCC1=CCCCC1)c1c(O)nc2ccccn2c1=O	-	.	.	.	.	15
Sc1nnc(-c2ccc(Cl)cc2)n1Cc1ccccc1	-	.	.	.	.	15
Cc1ccc(-n2c(SCC(=O)Nc3ccc4c5c(cccc35)CC4)nc(O)cc2=O)cc1	-	-	-	-	-	16
CCC(=O)Nc1nnc(SCC(=O)NC2CCCC2)s1	-	.	.	.	.	-
Cc1ccc(NC(=O)CN(C)C(=O)CSc2nc(C)cs2)cc1	-	-	-	-	-	-
Cc1ccccc1N(CC(=O)NC1CCCCC1)C(=O)CCC(=O)Nc1nccs1	-	.	.	.	.	17
COc1ccc(-n2[nH]c(C)cc2=O)cc1	-	-	-	28	-	-
Cc1ccsc1/C=C/C1=Cc2c(sc(NC(=O)CSc3n[nH]c(N)n3)c2C#N)C(C)(C)C1	-	-	-	-	-	17
CC(C)(C)c1ccc(C(=O)NCC(=O)O)cc1	-	-	-	-	-	-
O=C(O)c1nc(-c2ccccc2)n(-c2cccc(C(F)(F)F)c2)n1	-	-	-	-	-	-
Cc1ccccc1OCC(O)CNC1CCC(NCC(O)COc2ccccc2C)CC1 (stereo unspecified)	-	.	.	.	.	-
COc1ccc(C(=O)N2CCOC23CCN(c2ncccn2)CC3)cc1	-	-	-	-	-	-
CCOc1ccc(S(=O)(=O)NCCC(=O)NCCCSc2ccccc2)cc1	-	.	.	.	.	-
COc1ccc2c(c1)c(=O)oc1cc(OCC(=O)N3CCCC(C)C3)ccc12 (stereo unspecified)	-	-	-	-	-	16
Cc1cc2c(c(SCC(=O)Nc3ccc(C)c(C)c3)n1)C(=O)OC2	-	-	-	-	-	-
COC(=O)c1c(NC(=O)CN2C(=O)NC3(CCc4ccccc4C3)C2=O)sc2c1CCCCC2 (stereo unspecified)	-	-	-	-	-	15
O=C(NCc1ccc(F)cc1)C1(c2cccs2)CCOCC1	-	-	-	-	-	-
CC1(c2ccc(Cl)cc2)NC(=O)N(CC(=O)Nc2ccc(F)cc2)C1=O (stereo unspecified)	-	.	.	.	.	-
Cn1cccc1-c1cc(C(=O)N/N=C/c2ccccc2Cl)[nH]n1	-	.	.	.	.	-
COc1cc(C2C(C(=O)c3ccco3)=C(O)C(=O)N2CC2CCCO2)ccc1O (stereo unspecified)	-	.	.	.	.	-
CCCCCCSc1ccc(-c2nc3ccc(C)cn3c2NC2CCCCC2)cc1	-	.	.	.	.	-
COc1cccc(CN(C)C(=O)c2ccccc2SCC(=O)N2CCCC2)c1	-	.	.	.	.	-
CCOC(=O)c1cccc(NC(=O)/C(=C\c2ccccc2)NC(=O)c2ccccc2Cl)c1	-	-	-	-	-	17
CC(=O)Oc1ccc2c(C)cc(=O)oc2c1	-	-	-	-	-	-
CCOC(=O)c1cc(-c2ccccc2)sc1NC(=O)CN1C(=O)NC(CC)(c2ccc(F)cc2)C1=O (stereo unspecified)	-	-	-	-	-	-
C#CCOCCOCCOCCNc1nc(N2CCN(C(=O)C([C@@H](C)CC)n3cc(C(N)COC(=O)C(F)(F)F)nn3)CC2)nc(N2CCN(C(=O)[C@H](CCCCN)n3cc(C(N)[C@H](C)CC)nn3)CC2)n1 (stereo partly specified)	-	.	.	.	.	17

Screening data (PubChem BioAssay)
